In ChEMBL document CHEMBL4513216, “Probing the Open Global Health Chemical Diversity Library for Multistage-Active Starting Points for Next-Generation Antimalarials” (ACS Infect Dis, 2020) one finds cytotoxicity data, which are given here for 72 compounds.

A short description of the data set: Toxicity liver stage against HepG2, at 10uM. The format is cell-based. The conditions noted are these: human, HepG2-A16-CD81EGFP cells; read-out: INHIBITION
The arrangement: test concentration 10 uM, cell line HepG2-A16-CD81EGFP. Summed up: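 Uninfected HepG2-A16-CD81EGFP cells, 3 × 10^3 per well, 1536-well, plated on prespotted compound at 10 μM final, parasite-free screening media added to match infected plates; puromycin 10 μM positive, DMSO 0.5% negative; run in parallel with 48 h PbLuc assay at 37 °C, 5% CO2; viability by CellTiter-Glo luminescence, normalized to controls.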
In the case of `CC(=O)NCC(=O)N1Cc2nccn2CC(Cn2cccn2)C1` (configuration not stated), the cytotoxicity at 10 µM worked out at 2.44%. Under `Cn1cc(CN2CCC3(CC2)CC(Nc2nccs2)CO3)cn1` (configuration not stated) stands -79.6%. Turning to `O=C(NCCN1CCOCC1)c1cc2c(s1)CCN2Cc1cccnc1`, the cytotoxicity at 10 µM was -7.98%. With `CN(Cc1cc(-c2ccccc2)no1)Cc1nccn1C`, the cytotoxicity at 10 µM was -2.27%. `CN1CCN(c2ccc(F)cc2NC(=O)NCCn2ccnc2)CC1`: the cytotoxicity at 10 µM came to 1.69%. The value for `O=C(NCCN1CCCC1)c1nc2c(o1)CN(c1ncccn1)C2` was 1.24%; that for `CC(=O)Nc1ncc(S(=O)(=O)Nc2ccc(F)cc2F)s1` was 11.1%.

Regarding `O=C(NC1CCN(CC2CCCC2)C1)N1CCC(OCC2CC2)CC1` (configuration not stated), the cytotoxicity at 10 µM is 9.86%. For `O=C(c1ccc2c(c1)OCO2)N1CCC(Nc2cccnn2)CC1`, the cytotoxicity at 10 µM is -15.6%. Under `Cc1ccc2c(n1)N(CCN(C)C)CCN(C(=O)c1cscn1)C2` stands -72.7%; under `CCCN(CCC)C1(Cc2cc(-c3cccc(O)c3)on2)COC1`, -1.19%. Under `COCCN1CCN(Cc2cccc(C(=O)N(C)C)c2)CC1` stands -6.79%; under `Cc1ncc(CN2CCOC(c3ccc(-c4ccccc4F)cn3)C2)s1` (configuration not stated), -35.7%.

Consider `Cn1ccnc1C(O)c1ccccc1N1CCN(Cc2cccs2)CC1` (configuration not stated), for which the cytotoxicity at 10 µM was determined as 5.03%.

Turning to `CN(Cc1cnccn1)C(=O)Nc1cc(F)cc(N2CCCC2)c1`, the cytotoxicity at 10 µM was 1.8%.

On to `COCc1noc(C2(c3ccc(F)cc3)CCC2)n1`, for which the cytotoxicity at 10 µM was determined as 5.93%. For `CCn1cc(CNC2CCN(c3cccc(Cl)c3)C2)cn1` (configuration not stated), the cytotoxicity at 10 µM is -10.1%.

On to `NC(=O)c1cc(C2CCCN(CCOCC(F)(F)F)C2)n[nH]1` (configuration not stated), for which the cytotoxicity at 10 µM is -11.8%. In the case of `CC(C)(C)c1ccc(OCC(N)=O)c(CN2C[C@H]3CC(O)C[C@H]3C2)c1` (some centres not stated), the cytotoxicity at 10 µM is -5.28%. With `COc1ccc(F)cc1S(=O)(=O)NCC(c1cccn1C)N(C)C` (configuration not stated), the cytotoxicity at 10 µM was -20.7%. The value for `O=C(c1cnccn1)N1CCCC(C2=Nc3ccccc3S(=O)(=O)N2)C1` (configuration not stated) was -0.055%; that for `CC(C)OC(=O)N1C[C@@H]2CC[C@H]1CN(C(=O)c1ccccn1)C2` was 0.502%; that for `C[C@]1(O)CN(CCC(N)=O)CC[C@@H]1Oc1cccc(F)c1` was -0.224%. Under `O=C(NCC1(c2ccc(F)cc2)CCCC1)N1CCOC(CO)C1` (configuration not stated) stands 0.323%.

As to `Cc1nocc1C(=O)N1CCc2c(CN(C)C)nn(C)c2C1`, the cytotoxicity at 10 µM was -0.567%. For the compound `O=C(Cc1ccc(F)cc1)NCCc1ccoc1`, the cytotoxicity at 10 µM is -10.5%. For the compound `COc1cccc(CCC(=O)N2CCC[C@@H](N)[C@@H]2c2ccccc2F)c1`, the cytotoxicity at 10 µM was found to be 8.3%. The value for `COc1cccn(CC(=O)N2CCC3(CCNCC3)C2)c1=O` was -11.4%; that for `NC(=O)CN1CCOCC(Cc2ccccc2Cl)C1` (configuration not stated) was 3.18%. Under `COCCN1CCOCC2(CCCN(Cc3cccc(F)c3)C2)C1` (configuration not stated) stands 0.346%; under `CCCn1nccc1NC(=O)CN1CCc2c(nc(C3CC3)n2C)C1`, 3.58%.

For the compound `Cc1cccc(NC(=O)Cn2nc3ccccn3c2=O)c1C`, the cytotoxicity at 10 µM was -13.4%. `Cn1nc(N2CCCC(C(=O)Nc3nc4ccccc4s3)C2)ccc1=O` (configuration not stated): the cytotoxicity at 10 µM came to 27.6%. The value for `c1cnn(Cc2nnc3n2CCCN(CC2CCOCC2)C3)c1` was 2.6%; that for `COc1ccc(CCNCc2ccco2)cc1OC` was -0.0184%; that for `O=C(NCCCn1cccn1)N1CCCC1c1ccncc1` (configuration not stated) was 21.5%.

Take `Cc1cc(C)c(CCNC(=O)CN2CCCN(C(N)=O)CC2)c(C)c1`: the cytotoxicity at 10 µM is -0.819%. The value for `Cc1cc(-c2cnc(N3CCNC(=O)C3)nc2-c2cccnc2C)on1` was -6.9%; that for `COc1nc2c(cc1C(=O)NC(C)Cc1cnccn1)CCC2` (configuration not stated) was -135%. Consider `O=C(NC1CC1)c1cc(C(F)(F)F)cc(C(F)(F)F)n1`, for which the cytotoxicity at 10 µM is 6%. Under `CCN1CC2(CC1=O)CN(Cc1ccccn1)CCN(C(C)=O)C2` (configuration not stated) stands -1.07%; under `COc1ccc(NC(=O)N2CCCC2c2ccco2)cc1OC` (configuration not stated), -7.07%; under `O=S1(=O)NC2(CCCN(CCc3ccccc3)C2)COc2ccccc21` (configuration not stated), 7.47%. The value for `CC(=O)c1ccc(OCC(=O)NS(=O)(=O)c2ccc(Cl)s2)cc1` was 1.77%; that for `NC(=O)CN1CC(c2nc(C3CC3)no2)C1` was 5.62%. The value for `Cn1cc(C2CC(=O)NC23CCN(CC2CC2)CC3)cn1` (configuration not stated) was -7.28%; that for `Cc1cnccc1CN1CCN(C)C2(CCC(=O)N(CC3CC3)CC2)C1` (configuration not stated) was -3.51%.

With `Cc1ccnn1CC(=O)N1CCCN(C2Cc3ccccc3C2)CC1`, the cytotoxicity at 10 µM is -120%.

For `COCC(=O)NS(=O)(=O)c1ccc(F)c(F)c1`, the cytotoxicity at 10 µM is -6.49%. Under `CCCN1CCC(NCc2cccc(CN3CCOC(C)C3)c2)CC1` (configuration not stated) stands -13%. On to `CS(=O)(=O)N1CCCCCC1C1CCN(c2ncccc2C#N)CC1` (configuration not stated), for which the cytotoxicity at 10 µM was -3.2%. The value for `Cn1cccc1-c1cc(C(=O)N2CCCC2C(F)(F)F)[nH]n1` (configuration not stated) was -0.968%; that for `CCOc1cccc2c1OCC(C(=O)NS(=O)(=O)c1ccc(Cl)cc1)=C2` was -11.1%; that for `Cc1ccc(C(=O)NCCNC(=O)c2cncnc2C)cc1F` was 3.91%. Under `Cc1cc(C(=O)NCCN2CCCC(C)C2)nn1C` (configuration not stated) stands -2.79%; under `COCCCN(C)c1nc(-c2ccncc2)nc2c1CCN(C(C)=O)C2`, -1.16%; under `CSc1ccc(NCC(=O)Nc2c(C)nn(C)c2C)cc1F`, 10.7%. Turning to `CCn1nc(C)c(NC(=O)CN2CC[C@@H](F)C2)c1C`, the cytotoxicity at 10 µM was -1.2%.

As for `CC1CCCN(Cc2ccc(OCc3nccn3C)cc2)C1` (configuration not stated), the cytotoxicity at 10 µM is -11.8%. As for `Cc1nc2ccccc2c(=O)n1CCC(=O)N1CCSCC1`, the cytotoxicity at 10 µM is -6.13%. The value for `Cc1cc(CN2CC[C@H]3C[C@H](C(=O)N4CCC(C)CC4)O[C@H]3C2)no1` was 1.34%; that for `Cc1nc(CNC(=O)NC2CCN(c3cccc(Cl)c3)C2)no1` (configuration not stated) was 0.636%; that for `O=c1cc(N2CCc3ccccc3C2)cnn1CCC1CCOC1` (configuration not stated) was -1.19%. Turning to `CNc1nc2c(c(C(=O)N3CCCC3)n1)CN(C(=O)c1cccs1)CC2`, the cytotoxicity at 10 µM is -112%.

Take `Cc1cnc(CC2COCCN(C(=O)CN3CCCCC3)C2)cn1` (configuration not stated): the cytotoxicity at 10 µM was -3.22%. Under `CN(CCc1cnn(C)c1)C(=O)C(c1ccccc1F)N(C)C` (configuration not stated) stands 3.11%; under `O=S(=O)(NCCCn1cncn1)c1ccc2c(c1)CCO2`, -10.2%; under `O=C(NCCCc1ccco1)c1cnc(N2CCOCC2)nc1`, 11%. Under `CCN1CCN(C(C)(C)CNc2nc(C)cc(C3CCC3)n2)CC1` stands 1.47%. As to `O=C1CC[C@@H](C(=O)N2CCC(Cn3cc(C4CCCCC4)nn3)CC2)N1`, the cytotoxicity at 10 µM was determined as 8.02%. For `O=C(Cc1ccccc1C(F)(F)F)N1CCC2(CC1)[C@H](O)C[C@@H]2O`, the cytotoxicity at 10 µM is -4.87%. Consider `Cn1c(CCNC(=O)CC[C@@H]2CCCN3CCCC[C@H]23)n[nH]c1=O`, for which the cytotoxicity at 10 µM was 4.13%.
